Two compounds from ChEMBL document CHEMBL4350955, “Novel Chemical Series of 5-Lipoxygenase-Activating Protein Inhibitors for Treatment of Coronary Artery Disease” (J Med Chem, 2019) can be followed below.

Series [1] deals with CYP450 (Homo sapiens, UniProt P04798+P05177+P05181+P08684+P10632+P10635+P11509+P11712+P13584+P20813+P20815+P20853+P24462+P24903+P33260+P33261+P51589+P78329+P98187+Q02928+Q08477+Q16678+Q16696+Q5TCH4+Q6VVX0+Q7Z449+Q8TAV3+Q96SQ9+Q9HB55). Put plainly: Inhibition of CYP450 assessed as maximum reduction in metabolite formation using coumarin based substrate by fluorescence assay. It is filed as ADME, protein assay. The conditions noted are these: probe coumarin based substrate.

The target in series [2] is Prostaglandin G/H synthase 2 (Homo sapiens, UniProt P35354). The series is described as follows: Inhibition of COX-2 in human whole blood assessed as reduction in LPS-stimulated prostaglandin E2 production preincubated for 15 mins followed by LPS stimulation and measured after overnight incubation by EIA. It is filed as tissue-based.
Prostaglandin G/H synthase 2, sequence (P35354 whole entry): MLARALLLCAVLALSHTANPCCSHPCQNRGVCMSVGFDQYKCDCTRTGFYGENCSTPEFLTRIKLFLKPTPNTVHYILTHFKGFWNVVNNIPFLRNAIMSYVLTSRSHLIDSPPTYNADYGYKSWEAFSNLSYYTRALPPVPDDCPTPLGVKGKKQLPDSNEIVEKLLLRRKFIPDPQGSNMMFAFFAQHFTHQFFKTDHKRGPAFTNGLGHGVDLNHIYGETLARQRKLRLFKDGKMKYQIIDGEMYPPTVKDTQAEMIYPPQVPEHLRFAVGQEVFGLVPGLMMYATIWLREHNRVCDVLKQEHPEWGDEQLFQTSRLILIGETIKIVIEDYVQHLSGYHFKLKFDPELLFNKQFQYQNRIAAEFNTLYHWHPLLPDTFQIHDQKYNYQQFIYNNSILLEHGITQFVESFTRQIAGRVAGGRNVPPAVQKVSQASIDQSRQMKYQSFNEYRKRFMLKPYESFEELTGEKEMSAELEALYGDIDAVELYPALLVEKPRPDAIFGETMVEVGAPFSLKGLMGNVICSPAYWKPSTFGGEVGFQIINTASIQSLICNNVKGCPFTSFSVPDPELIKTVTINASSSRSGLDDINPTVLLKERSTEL
Series [3] addresses Prostaglandin G/H synthase 1 (Homo sapiens, UniProt P23219). Put plainly: Inhibition of COX-1 in human whole blood assessed as reduction in calcium ionophore-stimulated thromboxane B2 production preincubated for 30 mins followed by calcium ionophore stimulation and measured after 20 mins by EIA. Type of series: tissue-based.
The nature of series [4]: Selectivity ratio of inhibition of COX-1 in human whole blood to Inhibition of 5-lipoxygenase (unknown origin).
Series [5] is described as follows: Selectivity ratio of inhibition of COX-2 in human whole blood to Inhibition of 5-lipoxygenase (unknown origin).
Series [6] deals with L5178Y. Put plainly: Genotoxicity in mouse L5178Y cells by micronucleus Assay. Type of series: toxicity, cell-based.
Series [7] has as its target Aryl hydrocarbon receptor (Homo sapiens, UniProt P35869). Put plainly: Agonist activity at AhR in human HepG2 cells assessed as induction of CYP1A1 activity at 0.001 to 30 uM measured after 24 hrs by immunocytochemistry analysis. Type of series: ADME, cell-based. The conditions noted are these: hepg2, 24 h.
The target in series [8] is Bile salt export pump (Homo sapiens, UniProt O95342). Put plainly: Inhibition of recombinant human BSEP expressed in baculovirus infected Sf21 insect cell vesicles assessed as reduction in NBD-taurocholate uptake by fluorescence assay. Type of series: ADME.
The nature of series [9]: Inhibition of phospholipidosis in rat H42EC3 cells assessed as reduction in NBD-PE accumulation by SYTOX orange staining-based high content imaging analysis. It is filed as cell-based.
In series [10] the target is ATP-binding cassette sub-family C member 2 (Rattus norvegicus, UniProt Q63120). Put plainly: Inhibition of Sprague-Dawley rat Mrp2 expressed in baculovirus infected Sf21 insect cell vesicles assessed as reduction in CDF uptake by fluorescence assay.
ATP-binding cassette sub-family C member 2, sequence (Q63120 whole entry): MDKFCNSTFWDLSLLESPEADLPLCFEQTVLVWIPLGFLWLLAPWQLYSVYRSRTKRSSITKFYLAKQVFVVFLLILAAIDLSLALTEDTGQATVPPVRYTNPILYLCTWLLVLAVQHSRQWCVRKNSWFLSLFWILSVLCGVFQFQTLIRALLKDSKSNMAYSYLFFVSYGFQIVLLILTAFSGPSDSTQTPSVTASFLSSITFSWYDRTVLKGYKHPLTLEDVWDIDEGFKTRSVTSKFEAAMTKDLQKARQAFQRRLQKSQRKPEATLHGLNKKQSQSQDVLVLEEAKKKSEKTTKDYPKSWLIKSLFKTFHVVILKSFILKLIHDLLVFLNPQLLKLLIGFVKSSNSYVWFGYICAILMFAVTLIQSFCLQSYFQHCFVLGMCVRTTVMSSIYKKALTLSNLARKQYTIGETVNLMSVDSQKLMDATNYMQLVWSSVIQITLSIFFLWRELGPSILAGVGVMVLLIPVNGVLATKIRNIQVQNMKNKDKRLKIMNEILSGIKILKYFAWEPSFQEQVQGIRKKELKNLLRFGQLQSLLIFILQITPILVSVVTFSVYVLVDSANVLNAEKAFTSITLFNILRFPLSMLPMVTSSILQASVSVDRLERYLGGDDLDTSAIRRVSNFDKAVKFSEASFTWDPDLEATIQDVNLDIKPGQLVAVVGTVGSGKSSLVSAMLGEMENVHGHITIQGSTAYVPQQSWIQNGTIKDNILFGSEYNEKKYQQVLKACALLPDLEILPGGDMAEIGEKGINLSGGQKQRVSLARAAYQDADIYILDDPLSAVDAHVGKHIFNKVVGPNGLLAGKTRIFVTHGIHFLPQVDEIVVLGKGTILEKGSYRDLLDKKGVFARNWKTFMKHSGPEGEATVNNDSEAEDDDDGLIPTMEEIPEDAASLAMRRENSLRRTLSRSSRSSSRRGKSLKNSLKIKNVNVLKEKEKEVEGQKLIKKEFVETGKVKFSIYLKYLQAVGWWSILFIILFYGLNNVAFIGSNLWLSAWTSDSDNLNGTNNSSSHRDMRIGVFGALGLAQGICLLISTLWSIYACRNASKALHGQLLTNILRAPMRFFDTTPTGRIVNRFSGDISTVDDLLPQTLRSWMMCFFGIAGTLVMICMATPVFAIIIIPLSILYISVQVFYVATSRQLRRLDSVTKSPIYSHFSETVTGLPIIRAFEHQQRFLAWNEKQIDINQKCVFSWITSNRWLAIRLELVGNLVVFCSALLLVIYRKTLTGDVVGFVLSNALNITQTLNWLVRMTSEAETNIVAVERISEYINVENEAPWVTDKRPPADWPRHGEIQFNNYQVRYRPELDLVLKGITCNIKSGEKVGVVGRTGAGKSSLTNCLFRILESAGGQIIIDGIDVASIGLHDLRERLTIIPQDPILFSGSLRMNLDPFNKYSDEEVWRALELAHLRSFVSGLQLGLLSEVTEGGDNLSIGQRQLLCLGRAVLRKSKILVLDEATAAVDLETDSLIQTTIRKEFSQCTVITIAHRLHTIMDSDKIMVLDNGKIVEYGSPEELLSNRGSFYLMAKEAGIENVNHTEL
Series [11] is described as follows: Distribution coefficient between octanol and sodium phosphate buffer, logD of the compound in pH 7.4 buffer by LC-MS/MS-based shake flask method.
Series [12] deals with T1, Arachidonate 5-lipoxygenase-activating protein (Homo sapiens, UniProt P20292).
T1 sequence (P20292 whole entry): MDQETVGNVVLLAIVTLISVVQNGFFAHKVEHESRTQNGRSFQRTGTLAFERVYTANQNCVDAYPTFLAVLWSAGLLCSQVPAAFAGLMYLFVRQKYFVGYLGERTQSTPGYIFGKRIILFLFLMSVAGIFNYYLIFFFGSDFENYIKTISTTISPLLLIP
The series is described as follows: Inhibition of [3H]MK0591 binding to human FLAP expressed in […] cell membranes measured after 60 to 80 mins by scintillation counting method.

Series [13] concerns the target T2, Arachidonate 5-lipoxygenase-activating protein (Homo sapiens) (UniProt P20292).
T2 sequence (whole entry): T1 sequence (P20292 whole entry)
Put plainly: (§1) Inhibition of FLAP in human whole blood assessed as reduction in calcium ionophore-stimulated LTB4 production preincubated for 30 mins followed by calcium ionophore stimulation and measured after 20 mins by EIA. Type of series: tissue-based.

Series [14] addresses T1, Arachidonate 5-lipoxygenase-activating protein. Described as §1. It is filed as tissue-based.
Series [15] is described as follows: Intrinsic clearance in cryopreserved human hepatocytes assessed as per million cells at 1 uM measured up to 60 mins by LC-MS/MS analysis. It is filed as ADME, cell-based, Hepatocyte. The settings on record: read-out: CLH.
Series [16] can be described thus: Apparent permeability across apical to basolateral side in human Caco2 cells. The settings on record: Caco-2. Background: Caco-2 cells form a polarised layer with tight junctions and transporters.
Series [17] addresses Voltage-gated inwardly rectifying potassium channel KCNH2 (Homo sapiens, UniProt Q12809). The series is described as follows: Inhibition of human ERG by high-throughput electrophysiology assay.
The nature of series [18]: Metabolic stability in human hepatocytes assessed as parent compound remaining. It is filed as ADME, cell-based, Hepatocyte.
Series [19] can be described thus: Clearance in po or iv dosed Sprague-Dawley rat. It is filed as ADME, organism-based. The settings on record: in vivo.
Series [20] can be described thus: Volume of distribution at steady state in po or iv dosed Sprague-Dawley rat. Type of series: ADME, organism-based. The settings on record: in vivo, read-out: Vdss.
A short description of series [21]: Half-life in po or iv dosed Sprague-Dawley rat. It is filed as ADME, organism-based. The conditions noted are these: in vivo.
A short description of series [22]: Bioavailability in po dosed Sprague-Dawley rat. It is filed as ADME, organism-based. The settings on record: in vivo.
Series [23] in a line: Protein binding in human plasma assessed as unbound fraction by LC-MS based equilibrium dialysis analysis. It is filed as ADME, cell-free. Background: In equilibrium dialysis free small molecules cross a membrane that holds back macromolecules.
The nature of series [24]: Protein binding in Sprague-Dawley rat plasma assessed as unbound fraction by LC-MS based equilibrium dialysis analysis. Type of series: ADME, cell-free.
Series [25] can be described thus: Oral bioavailability in Beagle dog at 0.1 to 1 umol/kg administered twice daily via gavage for 3 days and measured up to 79 hrs. It is filed as ADME, organism-based, Canis lupus familiaris. The settings on record: in vivo.
Series [26] is described as follows: Volume of distribution in Beagle dog at 0.004 to 0.1 umol/kg, iv or 0.1 to 1 umol/kg, po via gavage measured up to 79 hrs. It is filed as ADME, organism-based, Canis lupus familiaris. The settings on record: in vivo.
The nature of series [27]: Clearance in Beagle dog at 0.004 to 0.1 umol/kg, iv or 0.1 to 1 umol/kg, po via gavage measured up to 79 hrs. It is filed as ADME, organism-based, Canis lupus familiaris. The conditions noted are these: in vivo.
The nature of series [28]: Half-life in Beagle dog at 0.004 to 0.1 umol/kg, iv or 0.1 to 1 umol/kg, po via gavage measured up to 79 hrs. It is filed as ADME, organism-based, Canis lupus familiaris. The conditions noted are these: in vivo.
The species named for series [29] is Canis familiaris. Put plainly: Ex vivo inhibition of FLAP in Beagle dog assessed as reduction in ionophore-stimulated LTB4 production by EIA. It is filed as functional, organism-based. The settings on record: Canis lupus familiaris.
A short description of series [30]: Inhibition of FLAP in Beagle dog whole blood assessed as reduction in calcium ionophore-stimulated LTB4 production preincubated for 30 mins followed by calcium ionophore stimulation and measured after 20 mins by EIA. Type of series: tissue-based. The conditions noted are these: Canis lupus familiaris.
The nature of series [31]: Ratio of drug level in blood to plasma in human at 10 uM incubated for 30 mins by LC-MS/MS analysis. Type of series: ADME, cell-free.
A short description of series [32]: Drug absorption in Beagle dog at 0.004 to 0.1 umol/kg, iv or 0.1 to 1 umol/kg, po via gavage measured up to 79 hrs. It is filed as ADME, organism-based, Canis lupus familiaris. The settings on record: in vivo.
Series [33] concerns the target Potassium voltage-gated channel subfamily E member 1 (Homo sapiens, UniProt P15382). Put plainly: Inhibition of human IKs by IonWork electrophysiology method.
Series [34] deals with Potassium voltage-gated channel subfamily A member 5 (Homo sapiens, UniProt P22460). The series is described as follows: Inhibition of human Kv1.5 by Ion-work electrophysiology assay.
Potassium voltage-gated channel subfamily A member 5, sequence (P22460 whole entry): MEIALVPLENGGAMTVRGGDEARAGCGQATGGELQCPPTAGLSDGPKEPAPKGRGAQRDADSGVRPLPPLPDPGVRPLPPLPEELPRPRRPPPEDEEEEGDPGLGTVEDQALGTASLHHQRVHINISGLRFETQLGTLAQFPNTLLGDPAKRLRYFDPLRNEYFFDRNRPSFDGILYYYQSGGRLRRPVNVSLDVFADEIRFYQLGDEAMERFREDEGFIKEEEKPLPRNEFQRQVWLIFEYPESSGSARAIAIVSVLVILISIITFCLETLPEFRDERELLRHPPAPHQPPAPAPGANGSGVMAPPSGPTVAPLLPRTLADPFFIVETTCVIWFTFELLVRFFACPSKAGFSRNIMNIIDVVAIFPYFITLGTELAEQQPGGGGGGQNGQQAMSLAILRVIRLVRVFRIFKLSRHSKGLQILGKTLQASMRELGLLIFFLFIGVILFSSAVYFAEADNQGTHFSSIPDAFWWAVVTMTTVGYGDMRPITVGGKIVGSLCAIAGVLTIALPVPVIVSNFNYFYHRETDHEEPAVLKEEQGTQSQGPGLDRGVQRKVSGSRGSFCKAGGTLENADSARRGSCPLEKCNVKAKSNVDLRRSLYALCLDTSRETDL
Series [35] has as its target Kv channel-interacting protein 2/Potassium voltage-gated channel subfamily D member 3 (Homo sapiens, UniProt Q9UK17+Q9NS61). The series is described as follows: Inhibition of human Kv4.3/KChIP2 by Ion-work electrophysiology assay. It is filed as protein-complex assay.
The target in series [36] is Potassium/sodium hyperpolarization-activated cyclic nucleotide-gated channel 4 (Homo sapiens, UniProt Q9Y3Q4). The series is described as follows: Inhibition of human HCN4 by Ion-work electrophysiology assay.
In series [37] the target is Voltage-dependent T-type calcium channel subunit alpha-1H (Homo sapiens) (UniProt O95180). Put plainly: Inhibition of human Cav3.2 by Ion-work electrophysiology assay.
Series [38] has as its target Sodium channel protein type 5 subunit alpha (Homo sapiens, UniProt Q14524). The series is described as follows: Inhibition of human NaV1.5 by Ion-work electrophysiology assay.
The nature of series [39]: Cytotoxicity against human THLE cells incubated for 24 hrs by MTS assay. Type of series: cell-based. For orientation: Formazan colour is commonly taken as a measure of viable cells.
The target of series [40] is Polyunsaturated fatty acid lipoxygenase ALOX12 (Homo sapiens, UniProt P18054). Put plainly: Inhibition of 12-lipoxygenase (unknown origin).
Polyunsaturated fatty acid lipoxygenase ALOX12, sequence (P18054 whole entry): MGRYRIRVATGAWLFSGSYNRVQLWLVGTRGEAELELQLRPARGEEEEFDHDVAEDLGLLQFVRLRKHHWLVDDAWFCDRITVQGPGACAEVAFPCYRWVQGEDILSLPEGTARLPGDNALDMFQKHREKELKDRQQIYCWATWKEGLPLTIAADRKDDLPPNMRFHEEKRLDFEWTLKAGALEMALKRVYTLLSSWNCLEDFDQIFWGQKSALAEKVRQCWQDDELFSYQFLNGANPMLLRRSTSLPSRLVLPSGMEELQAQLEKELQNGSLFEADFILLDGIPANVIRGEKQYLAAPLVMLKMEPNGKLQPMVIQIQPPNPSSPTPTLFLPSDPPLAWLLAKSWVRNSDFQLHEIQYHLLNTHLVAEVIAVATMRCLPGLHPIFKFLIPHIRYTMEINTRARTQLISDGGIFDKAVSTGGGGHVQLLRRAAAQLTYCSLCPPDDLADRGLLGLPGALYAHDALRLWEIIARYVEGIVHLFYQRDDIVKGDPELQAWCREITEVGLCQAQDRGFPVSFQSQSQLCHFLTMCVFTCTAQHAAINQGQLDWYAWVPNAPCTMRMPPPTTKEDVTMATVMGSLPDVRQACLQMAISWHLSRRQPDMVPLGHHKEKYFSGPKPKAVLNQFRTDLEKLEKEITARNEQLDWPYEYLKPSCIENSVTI
Series [41] deals with Polyunsaturated fatty acid lipoxygenase ALOX15 (Homo sapiens, UniProt P16050). Put plainly: Inhibition of 15-lipoxygenase (unknown origin).
Polyunsaturated fatty acid lipoxygenase ALOX15, sequence (P16050 whole entry): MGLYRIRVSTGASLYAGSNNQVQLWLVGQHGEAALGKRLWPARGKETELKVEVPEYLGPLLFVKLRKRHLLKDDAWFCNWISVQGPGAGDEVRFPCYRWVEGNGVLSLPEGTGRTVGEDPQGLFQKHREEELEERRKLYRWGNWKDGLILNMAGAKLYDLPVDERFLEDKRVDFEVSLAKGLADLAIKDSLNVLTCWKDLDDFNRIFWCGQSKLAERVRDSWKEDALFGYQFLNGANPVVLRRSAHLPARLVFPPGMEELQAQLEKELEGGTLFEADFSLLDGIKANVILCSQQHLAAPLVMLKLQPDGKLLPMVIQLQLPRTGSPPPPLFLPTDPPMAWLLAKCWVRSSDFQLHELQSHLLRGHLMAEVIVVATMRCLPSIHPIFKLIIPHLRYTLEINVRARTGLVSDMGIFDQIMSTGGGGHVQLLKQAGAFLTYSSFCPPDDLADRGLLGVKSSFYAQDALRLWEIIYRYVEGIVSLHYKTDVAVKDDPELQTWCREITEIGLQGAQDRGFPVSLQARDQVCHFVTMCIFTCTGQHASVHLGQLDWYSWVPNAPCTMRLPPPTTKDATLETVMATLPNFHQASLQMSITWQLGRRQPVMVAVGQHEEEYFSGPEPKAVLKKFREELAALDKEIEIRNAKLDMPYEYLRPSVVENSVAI
For series [42], the system named is HepG2. The series is described as follows: Induction of mitochondrial impairment in human HepG2 cells incubated for 24 hrs by CellTiter-Glo Luminescent Cell Viability Assay. Type of series: cell-based. The conditions noted are these: hepg2, 24 h.
The nature of series [43]: Genotoxicity in Salmonella typhimurium by Ames test. The conditions noted are these: salmonella enterica subsp. enterica serovar typhimurium. It is filed as toxicity. A digest of the protocol:
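Two-strain Salmonella Ames test, with and without metabolic activation by rat liver S9 fraction; applied to amino pyrazole building blocks present in the series.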

In series [44] the target is Polyunsaturated fatty acid 5-lipoxygenase (Homo sapiens, UniProt P09917). The series is described as follows: Inhibition of 5-lipoxygenase (unknown origin).
Polyunsaturated fatty acid 5-lipoxygenase, sequence (P09917 whole entry): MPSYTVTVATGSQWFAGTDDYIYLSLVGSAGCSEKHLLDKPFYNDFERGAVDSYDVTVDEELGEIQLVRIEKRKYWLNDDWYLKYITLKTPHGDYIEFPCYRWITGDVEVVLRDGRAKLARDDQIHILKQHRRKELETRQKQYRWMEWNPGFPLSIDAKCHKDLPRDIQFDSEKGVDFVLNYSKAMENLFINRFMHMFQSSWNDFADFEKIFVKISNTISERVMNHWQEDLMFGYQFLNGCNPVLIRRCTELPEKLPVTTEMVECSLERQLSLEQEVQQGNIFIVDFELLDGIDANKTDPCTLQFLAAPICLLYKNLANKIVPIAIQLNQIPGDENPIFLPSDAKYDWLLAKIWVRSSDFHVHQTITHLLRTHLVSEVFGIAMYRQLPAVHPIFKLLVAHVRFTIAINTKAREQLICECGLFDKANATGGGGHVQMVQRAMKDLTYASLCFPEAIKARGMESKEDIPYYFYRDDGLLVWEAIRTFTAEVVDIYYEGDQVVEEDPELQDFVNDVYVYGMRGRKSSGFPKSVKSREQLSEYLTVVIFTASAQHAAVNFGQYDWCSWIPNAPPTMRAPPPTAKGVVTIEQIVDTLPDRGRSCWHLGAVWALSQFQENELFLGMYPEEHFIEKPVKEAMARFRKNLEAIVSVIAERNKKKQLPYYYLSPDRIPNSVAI
A short description of series [45]: physchem. The settings on record: phosphate buffer, pH 7.4.
Series [46] in a line: Chemical stability of the compound. Type of series: physicochemical.

≈ marks a conversion by molar mass, not a printed value. Calls of active or inactive are those of the source. The rule behind the calls is not given here.

Take `Cc1cc(-c2ccc(C(=O)[C@@H]3CCCC[C@H]3C(=O)Nc3cn(C)nc3C)cc2)n[nH]1`: the IC50 in [1] was more than 25100 nM; in series [8], 120000 nM; in [12] it was 63.1 nM; in series [14], 63.1 nM; in series [17], more than 100000 nM; in series [29] it was 34 nM. Also, the IC50 in series [30] was determined as 28 nM. Further, the “inhibition (INH)” value in [2], in [3], in [10], in series [33], in series [34] and in [35] was “Not Active” each time. Moreover, the “inhibition (INH)” value in series [36], in [38], in series [40], in [41] and in series [44] was “Not Active” each time. The Selectivity ratio result in series [4] and in series [5] was “>= 100” in each case. For the same compound, the Activity result was “Non-Toxic” in [6]; “Not Active” in series [7]; “Non-Toxic” in [39]; “Non-Toxic” in series [42]; “Non-Toxic” in series [43]. The EC50 in [9] turned out to be 32000 nM. In series [11], the logD came out at 3. The fpIC50 in series [13] turned out to be 8.1. For the same compound, the hepatocyte CLint at 1 µM in [15] is 4 µL/min/1e6 cells. The Papp A→B in series [16] came out at 20 ×10⁻⁶ cm/s. The Stability in series [18] is recorded as 72%. Besides, the clearance was 6 mL/min/kg in series [19] and 3.33 mL/min/kg in [27]. In addition, the values for the Vd in series [20] and in [26] were 0.83 L/kg and 0.98 L/kg, respectively. Moreover, the half-life in series [21] is 4.5 h; in series [28], 3.4 h. Also, the bioavailability in series [22] turned out to be 47%; in series [25], 51%. For the same compound, the unbound share (fraction unbound) in series [23] was 0.11; in series [24], 0.043. Moreover, in series [29], the inhibition result was “Dose-dependent effect”. Further, the blood plasma ratio at 0.5 h, 10 µM in series [31] was 0.74. The same compound yielded a ka in series [32] of 5.3 h⁻¹. Moreover, in [37], the inhibition entry was “inactive”. This compound also showed a solubility at 24 h in series [45] of 225 µM (≈ 91.2 µg/mL).

As for `Cn1cc(NC(=O)[C@@H]2CCCC[C@H]2C(=O)c2ccc(-c3ccn[nH]3)cc2)c(OC(F)F)n1`, in series [46], the Stability entry is listed as “Unstable”. This compound yielded a logD in series [11] of 3.

The term IC50 denotes the point on the concentration scale where inhibition reaches its midpoint. Usually EC50 stands for the concentration that produces a half-maximal response. By logD is commonly meant the decadic logarithm of the distribution of all forms, ionised or not, between an organic phase and buffer at a given pH. A lower logD goes with lower lipophilicity. By Papp A→B is commonly meant the apparent permeability from the apical to the basolateral side of a cell layer. What is called half-life is how long it takes for the measured level to halve. Low readings indicate fast loss, high ones slow loss. As usually defined, the bioavailability is the share of a dose that reaches the circulation, judged against a reference dose that is usually intravenous. High values mean good availability, low ones poor availability. In general, fraction unbound refers to free concentration divided by total concentration. As a reminder, the solubility is the dissolved amount per volume that the medium holds. Low values mean little dissolved substance, high ones much dissolved substance.
